From ChEMBL document CHEMBL1133252 (Bioorg Med Chem Lett, 2000) come the findings set out here.

The subject of assay [1] is 143B. The assay is described as follows: Inhibitory activity against tumor osteosarcoma cell line 143B after 72 hr continuous exposure to compound. The following applies: Homo sapiens. In kind it is functional, cell-based. Summed up:
(§1)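 Log-phase cells were plated in triplicate at 2500–3500 cells/well, and the compound was added 24 h later for 72 h continuous exposure. […] Media: A2780/143B DMEM+5% FBS; HT29 DMEM+10% FBS; HCT116 RPMI+10% FBS; ADDP (cisplatin-resistant A2780) RPMI+5% FBS.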

The subject of assay [2] is A2780. The assay is described as follows: Inhibitory activity against ovarian tumor cell line A2780 after 72 hr continuous exposure to compound. The class given is functional, cell-based. The following applies: Homo sapiens, A2780, 72 h. Summed up: as §1
Assay [3] deals with ADDP cell line. Put plainly: Inhibitory activity against ovarian tumor cell line ADDP after 72 hr continuous exposure to compound. The class given is functional, cell-based. Conditions: Homo sapiens. Summed up: as §1
Assay [4] deals with HCT-116. Put plainly: Inhibitory activity against colon tumor cell line HCT116 after 72 hr continuous exposure to compound. In kind it is functional, cell-based. Conditions: Homo sapiens, HCT-116, 72 h. Summed up: as §1
For assay [5], the system named is HT-29. Put plainly: Inhibitory activity against colon tumor cell line HT-29 after 72 hr continuous exposure to compound. The following applies: Homo sapiens, HT-29, 72 h. The class given is functional, cell-based. A digest of the protocol:
as §1

Assay [6] has as its target Serine/threonine-protein phosphatase 2A catalytic subunit (Gallus gallus). Put plainly: Inhibitory activity against partially purified (chicken skeletal muscle) Protein phosphatase 2A.
The target of assay [7] is Serine/threonine-protein phosphatase 2A catalytic subunit alpha isoform (Homo sapiens) (UniProt P67775). Put plainly: The compound was tested for the selectivity against protein phosphatases 2A.
In assay [8] the test system is L1210. The assay is described as follows: Inhibitory activity against L1210 leukemia cells. In kind it is functional, cell-based. Conditions: Mus musculus.
For assay [9], the target named is T1, DNA topoisomerase 2 (Drosophila melanogaster, UniProt P15348).
T1 sequence (P15348 whole entry): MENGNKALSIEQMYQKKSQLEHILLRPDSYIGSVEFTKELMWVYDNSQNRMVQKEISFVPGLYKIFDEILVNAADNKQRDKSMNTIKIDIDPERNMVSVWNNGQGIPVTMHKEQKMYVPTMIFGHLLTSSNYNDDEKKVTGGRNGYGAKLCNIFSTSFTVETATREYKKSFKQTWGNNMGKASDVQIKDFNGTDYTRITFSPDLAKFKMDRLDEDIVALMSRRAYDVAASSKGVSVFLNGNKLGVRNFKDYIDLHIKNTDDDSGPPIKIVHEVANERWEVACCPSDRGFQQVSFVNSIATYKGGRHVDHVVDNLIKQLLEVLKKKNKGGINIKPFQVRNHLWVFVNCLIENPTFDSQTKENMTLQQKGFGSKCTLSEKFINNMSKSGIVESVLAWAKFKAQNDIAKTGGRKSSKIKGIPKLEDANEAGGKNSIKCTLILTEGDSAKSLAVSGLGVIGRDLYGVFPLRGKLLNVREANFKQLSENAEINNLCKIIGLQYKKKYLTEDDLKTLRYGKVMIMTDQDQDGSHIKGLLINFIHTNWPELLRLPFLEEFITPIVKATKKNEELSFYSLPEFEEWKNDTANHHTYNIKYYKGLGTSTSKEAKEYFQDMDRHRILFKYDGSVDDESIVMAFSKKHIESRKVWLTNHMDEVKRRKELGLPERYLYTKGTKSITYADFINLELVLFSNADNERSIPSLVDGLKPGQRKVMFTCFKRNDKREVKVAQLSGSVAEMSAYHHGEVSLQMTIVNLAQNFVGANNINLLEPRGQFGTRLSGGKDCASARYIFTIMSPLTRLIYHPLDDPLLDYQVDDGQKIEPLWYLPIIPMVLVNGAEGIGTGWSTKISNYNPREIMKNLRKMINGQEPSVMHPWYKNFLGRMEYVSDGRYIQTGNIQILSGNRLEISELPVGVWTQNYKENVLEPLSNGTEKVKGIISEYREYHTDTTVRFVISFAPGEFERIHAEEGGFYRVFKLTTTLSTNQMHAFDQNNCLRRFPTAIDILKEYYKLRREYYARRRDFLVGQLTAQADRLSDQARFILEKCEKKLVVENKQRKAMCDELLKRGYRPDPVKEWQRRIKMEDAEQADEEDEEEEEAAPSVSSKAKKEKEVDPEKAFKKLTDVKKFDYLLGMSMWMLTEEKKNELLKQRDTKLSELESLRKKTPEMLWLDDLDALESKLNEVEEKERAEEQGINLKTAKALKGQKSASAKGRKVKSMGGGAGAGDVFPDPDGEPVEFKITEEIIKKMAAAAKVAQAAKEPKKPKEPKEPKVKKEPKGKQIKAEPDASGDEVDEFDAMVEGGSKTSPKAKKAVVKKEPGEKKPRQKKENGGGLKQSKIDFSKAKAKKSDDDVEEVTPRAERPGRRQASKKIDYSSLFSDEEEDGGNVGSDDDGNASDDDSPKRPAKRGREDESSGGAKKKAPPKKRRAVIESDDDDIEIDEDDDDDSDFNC
The assay is described as follows: Inhibition of topoisomerase IIin vitro through a novel, non-DNA-strandcleaving mechanism.

Serine/threonine-protein phosphatase 2A catalytic subunit alpha isoform (Homo sapiens), sequence (P67775 whole entry, canonical isoform): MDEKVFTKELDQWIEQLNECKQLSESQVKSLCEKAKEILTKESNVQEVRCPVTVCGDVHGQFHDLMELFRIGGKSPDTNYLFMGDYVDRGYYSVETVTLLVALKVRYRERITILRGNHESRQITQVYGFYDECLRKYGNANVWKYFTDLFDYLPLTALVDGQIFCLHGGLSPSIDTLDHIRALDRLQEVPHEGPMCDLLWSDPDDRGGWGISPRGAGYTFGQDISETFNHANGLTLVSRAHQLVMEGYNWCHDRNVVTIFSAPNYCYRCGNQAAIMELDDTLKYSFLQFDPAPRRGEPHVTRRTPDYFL

As for `COC1OC(=O)[C@H]2[C@@H]1[C@@H]1CC[C@H]2O1` (some centres undefined), the IC50 (commonly the midpoint of a concentration-inhibition curve) in assay [1] was more than 1000 µM; in assay [2], 538 µM; in [3] it was 323 µM; in assay [4] it was 143 µM; in assay [5], 28 µM; in assay [6], more than 1000 µM.
In the case of `CCCOC1OC(=O)[C@H]2[C@@H]1[C@@H]1CC[C@H]2O1` (some centres undefined), the half-inhibitory concentration (IC50) in [1] was more than 1000 µM; in assay [2], 375 µM; in assay [3], 535 µM; in assay [4], 195 µM; in [5], 41 µM.
For the compound `CCOC1OC(=O)[C@H]2[C@@H]1[C@@H]1CC[C@H]2O1` (some centres undefined), the IC50 came out at 103 µM in [1]; 100 µM in assay [2]; 107 µM in assay [3]; 80 µM in assay [4]; 26 µM in assay [5].
Turning to `O=C1OC(=O)[C@H]2[C@@H]1[C@@H]1CC[C@H]2O1`, the IC50 turned out to be 43 µM in assay [1]; 50 µM in [2]; 47 µM in assay [3]; 24 µM in assay [4]; 33 µM in [5].
As to `COC(=O)C1C(C(=O)O)[C@@H]2CC[C@H]1O2` (single isomer, unassigned), the IC50 in [1] worked out at 118 µM; in assay [2], 100 µM; in [3] it was 180 µM; in [4] it was 76 µM; in [5], 105 µM.
On to `CCCOC(=O)C1C(C(=O)O)[C@@H]2CC[C@H]1O2` (single isomer, unassigned), for which the IC50 in [3] came out at 315 µM; in assay [4] it was 75 µM; in assay [5], 15 µM.
With `CCOC(=O)C1C(C(=O)O)[C@@H]2CC[C@H]1O2` (single isomer, unassigned), the IC50 is 437 µM in [1]; 185 µM in [2]; 330 µM in [3]; 266 µM in [4]; 243 µM in [5]; 0.45 µM in [6]. This compound also had a Selectivity in assay [7] of 6.6.
For `C[C@@]12C(=O)OC(=O)[C@]1(C)[C@H]1CC[C@@H]2O1` [CANTHARIDIN], the IC50 is 10 µM in assay [1]; 10 µM in assay [2]; 11 µM in assay [3]; 9 µM in assay [4]; 6.4 µM in assay [5].
With `C[C@@](O)(/C=C/[C@H]1CC=CC(=O)O1)[C@@H](C[C@@H](O)\C=C/C=C\C=C\CO)OP(=O)(O)O` [FOSTRIECIN], the results for the IC50 in [8], in [9] and in [6] were 0.46 µM, 40 µM and 0.0034 µM, respectively.
